# Compound activity from PubChem BioAssay.
# This is a sample that favours compounds with a hit; in the whole collection about 12% have one here.
# Diaph act CS: diaphorase activation or chemical reduction counter-screen; Diaphorase/resazurin coupled assay, resorufin fluorescence, 16 min; active compounds read high; 1 = vehicle wells, 0 = NADH-free wells; activation factor at 20 µM; actives 0.005% (n = 190,000); AID 1229;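 active = diaphorase activity raised at least twofold by the compound at 20 µM; inactive = activation factor below 2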
#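 Material: bacterial diaphorase enzyme (C. kluyveri); amount: enzyme 0.07 U/mL final; reagent: NADH substrate 0.114 mM plus resazurin dye 0.1 mM, final; doses: single compound dose of 20 µM, 1% DMSO final; timing: 16 min enzyme reaction, ambient temperature; measured by: fluorescence of resorufin, 544 nm excitation, 590 nm emission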
# Diaph inh CS: inhibits diaphorase or chemically oxidizes, flagging diaphorase assay artifacts | diaphorase resazurin-to-resorufin fluorescence, NADH, 16 min; bacterial (C. kluyveri) enzyme, not human | inhibition, % at 20 µM | actives 0.69% (n = 190,000);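 active = primary screen inhibition at 20 µM above a set limit, cut at about 50% in these data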;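 also: plate controls were DMSO with full reaction for no effect and wells lacking NADH for full effect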
#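 System: Diaphorase enzyme from Clostridium kluyveri | Amount: Enzyme working solution with 0.14 U/mL diaphorase | Benchmarks: No-NADH positive control and DMSO neutral control | Signal: Fluorescence of resorufin formed from resazurin, Ex 544/Em 590 nm | Schedule: 16-min room-temperature incubation before reading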
# WT yeast gro inh: growth inhibition of WT yeast, mitochondrial fusion screen; mitochondrial fusion phenotypic screen, WT strain; inhibition, % at 10 µM; actives 2.1% (n = 190,000); AID 1362; in the data active = inhibition above about 58%; tested in S. cerevisiae
# Cl transport mod: modulators of human KCC2 chloride dependent transport; KCC2 cells, thallium flux FluoZin-2 fluorescence; B-score of Tl+ flux slope (higher = more flux/activation; lower = inhibition) at 10 µM; actives 2.2% (n = 190,000); AID 1456;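 active = thallium flux slope and its plate-corrected score both differing from the plate sample mean at a set confidence after two filtering rounds, in either direction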;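 also: slope of fluorescence scaled to starting intensity during 10 to 20 s after thallium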
# Target sequence (Q9H2X9 whole entry, looked up): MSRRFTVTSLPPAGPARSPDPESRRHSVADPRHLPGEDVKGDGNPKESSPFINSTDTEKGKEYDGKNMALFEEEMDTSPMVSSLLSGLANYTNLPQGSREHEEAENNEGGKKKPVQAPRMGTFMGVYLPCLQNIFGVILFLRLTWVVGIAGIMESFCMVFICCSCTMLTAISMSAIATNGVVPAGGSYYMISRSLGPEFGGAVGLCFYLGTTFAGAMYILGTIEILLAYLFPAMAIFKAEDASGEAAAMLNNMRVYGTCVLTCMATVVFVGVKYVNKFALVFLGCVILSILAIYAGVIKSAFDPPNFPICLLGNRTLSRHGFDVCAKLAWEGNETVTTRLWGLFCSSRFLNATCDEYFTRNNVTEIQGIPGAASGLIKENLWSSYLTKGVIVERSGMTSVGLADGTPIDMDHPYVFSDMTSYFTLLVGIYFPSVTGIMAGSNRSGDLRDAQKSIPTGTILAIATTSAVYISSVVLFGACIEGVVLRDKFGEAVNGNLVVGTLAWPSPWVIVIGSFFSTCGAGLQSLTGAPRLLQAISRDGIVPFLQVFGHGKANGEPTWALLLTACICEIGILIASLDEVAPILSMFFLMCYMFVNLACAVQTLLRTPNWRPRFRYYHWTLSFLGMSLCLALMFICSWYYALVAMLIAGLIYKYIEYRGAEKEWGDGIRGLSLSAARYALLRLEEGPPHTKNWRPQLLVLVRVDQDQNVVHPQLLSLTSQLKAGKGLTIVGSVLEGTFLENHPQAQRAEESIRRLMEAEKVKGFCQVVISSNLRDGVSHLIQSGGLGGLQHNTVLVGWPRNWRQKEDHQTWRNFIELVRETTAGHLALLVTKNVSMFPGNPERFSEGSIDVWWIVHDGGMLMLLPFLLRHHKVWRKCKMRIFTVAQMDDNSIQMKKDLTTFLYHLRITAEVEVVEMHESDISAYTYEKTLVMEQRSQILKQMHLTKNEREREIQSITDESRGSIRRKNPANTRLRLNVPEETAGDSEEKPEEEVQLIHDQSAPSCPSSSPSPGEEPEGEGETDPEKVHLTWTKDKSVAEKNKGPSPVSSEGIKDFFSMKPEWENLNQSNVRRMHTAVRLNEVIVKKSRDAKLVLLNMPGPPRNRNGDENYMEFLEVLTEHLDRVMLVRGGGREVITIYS
# L major viab: reduces viability of Leishmania major promastigotes | resazurin fluorescence viability | inhibition, % at 10 µM | actives 9% (n = 200,000) | AID 1063; in the data active = inhibition above about 50%;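 also: promastigotes grown with compound for 44 hours at 28 °C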
# ROMK mod: human ROMK K+ channel modulation, primary screen; actives 2% (n = 130,000); Tet-inducible ROMK, thallium flux fluorescence; actives lie on both sides; P48048; B-score at 10 µM;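 active = signal ratio slope over the read window, or its plate-corrected B-score, at least 3 SD from the plate mean, either direction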;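 also: B-score of the F/F0 ratio slope over 7 to 12 s after thallium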
# Numbers without * were called inactive; · = not tested or not shown.
SMILES,Diaph act CS,Diaph inh CS,WT yeast gro inh,Cl transport mod,L major viab,ROMK mod
COc1cc(/C=N/Nc2ccccn2)ccc1O,·,·,·,1.6,·,·
CCOc1ccc(N(CC(=O)Nc2cccc(N(C)S(C)(=O)=O)c2)S(=O)(=O)c2ccccc2)cc1,0.9,13,-2,1.2,55*,-0.57
O=C(Nc1ccccn1)c1ccc(Cl)c([N+](=O)[O-])c1,0.9,14,10,-0.21,11,0.03
O=C(c1cccc(Br)c1)c1conc1C(=O)c1ccco1,0.8,15,67*,-1.6,-3,0.45
O=C(Nc1ccc(N2CCCC2)c(Cl)c1)c1cccs1,1,-2,9,-0.84,6,-0.5
CCNC(=S)N(Cc1cc2cc(C)c(C)cc2[nH]c1=O)C1CCCC1,·,·,-3,-0.54,27,-1.3
N=c1c2c(n(Cc3ccc(F)cc3)c3c1CCC3)CCCC2,1,4,55,-0.65,99*,-0.13
COc1ccc(Cl)c(Cn2c(NCCCN(C)C)nc3c2c(=O)n(C)c(=O)n3C)c1,1,1,-7,0.69,100*,·
COc1ccc(CN2CCN(C3CCOCC3)CC2CCO)c(C)c1C (stereo not drawn),0.9,5,-3,·,81*,0.81
CCCn1c(N2CCN(Cc3ccc(Cl)cc3)CC2)nc2ccccc21,0.7,28,45,-2.3,55*,-0.7
CN(Cc1ccccc1)CC(O)COc1ccc(CNCc2ccc(Cl)s2)cc1 (stereo not drawn),1,0,23,-0.33,98*,0.24
Cc1ccc(CN2CCCC(CO)(Cc3ccccc3C)C2)s1 (stereo not drawn),0.8,20,15,0.59,66*,-2.1
O=[N+]([O-])c1ccc(Sc2cccc3cccnc23)cc1,0.9,11,27,-0.29,10,-0.04
O=C(Cc1ccccc1)N/N=C/c1ccc2cccc(O)c2n1,0.8,15,11,0.36,-6,-0.38
Cc1ccc(NC(=S)N2CCC(c3ccc(C)cc3)C2)cc1 (stereo not drawn),0.8,15,75*,0.26,2,-0.44
COc1ccc(C)cc1NC(=O)C(OC(=O)CNC(=O)c1ccc(Br)cc1)c1ccccc1 (stereo not drawn),0.8,17,23,0.15,52*,0.0012
N/C(Cc1ccc([N+](=O)[O-])cc1)=N\OC(=O)c1ccc(Br)cc1,0.9,10,22,-0.033,2,·
CCc1ccc(OCCNC(=O)c2cccs2)cc1,1.1,-6,·,·,18,1.1
COc1ccc(/C=N/NC(=O)c2cccc(NC(=O)c3ccccc3Cl)c2)cc1OC,0.8,22,1,-2.2,37,-0.43
Cc1nn(C)cc1/C=C1\SC(=S)NC1=O,1.1,-8,24,0.21,-2,-0.74
NS(=O)(=O)c1ccc(NC(=O)COC(=O)C2CC(=O)N(Cc3ccccc3)C2)cc1 (stereo not drawn),1,3,-5,0.62,-5,-0.015
CC/C(=C(/CC)c1ccc(O)cc1)c1ccc(O)cc1,0.9,7,76*,-1.5,19,2.3
Cc1onc(-c2ccccc2Cl)c1C(=O)Nc1ccccc1N1CCOCC1,0.7,31,16,2.6,30,1.1
Cc1ccc(OCCCCN2CCCC(C)C2)c([N+](=O)[O-])c1 (stereo not drawn),0.9,8,18,0.15,86*,0.34
COc1cccc(CN(Cc2ccco2)C(c2ccc(F)cc2)c2nnnn2C(C)(C)C)c1 (stereo not drawn),0.9,8,39,-0.074,58*,·
SMILES,Diaph act CS,Diaph inh CS,WT yeast gro inh,Cl transport mod,L major viab,ROMK mod
O=C1ON=C(c2ccccc2)/C1=C/c1ccc(-c2ccccc2[N+](=O)[O-])o1,0.7,26,8,-1.2,100*,-1.1
Cc1ccc(C)c(NC(=S)NNC(=O)c2csc3c2CCC(C)C3)c1 (stereo not drawn),0.8,17,13,21*,10,1.5
CCc1cc2c(cc3c(=O)n(CC(=O)NCCCN(CC)CC)nc(CC)n32)s1,1,0,14,1.2,92*,-0.1
CCc1ccc(N(C(=O)c2snc(C(N)=O)c2N)C(C(=O)NCCC(C)C)c2c[nH]c3ccccc23)cc1 (stereo not drawn),0.9,5,-8,0.068,-5,·
O=C(Nc1ccccc1)C(=O)Nc1ccccn1,1,1,3,·,-8,·
CCOC(=O)N1CCN(C(=O)NC23CC4CC(CC(C4)C2)C3)CC1,0.9,9,-9,-3.4*,-3,-0.15
CCOc1ccc(NS(=O)(=O)c2ccc(OCC)c3ncccc23)cc1,0.8,15,10,-1.4,5,·
O=C(Cc1ccc(Br)cc1)N1CCCCCC1,0.9,8,-5,·,-2,·
CCCc1nc2c(C)cc(C)cc2c(N)c1CC,0.8,16,9,·,98*,·
O=[N+]([O-])c1nn(-c2ccc3c(c2)OCCO3)n(O)c1=NCCC1=CCCCC1,0.9,14,1,-1.1,63*,0.77
COCCNC(=O)CCc1c(C)nc2nc(-c3cc(OC)cc(OC)c3)nn2c1C,1,4,5,-0.19,1,-0.033
O=C(N/N=C\c1cc(Br)ccc1O)c1ccc(S(=O)(=O)N2CCCCC2)cc1,0.9,5,-4,-0.34,98*,-0.078
Cc1ccnc(NC(c2cccnc2)c2ccc3cccnc3c2O)c1 (stereo not drawn),0.7,30,-10,1.2,98*,-0.95
O=C(c1cccc(Oc2ccccc2)c1)N1CCN(c2ccccn2)CC1,0.9,12,8,-2.5,-9,-0.76
COc1cc(Cl)cc2c1Sc1ccccc1/C2=C/CCN(C)C,1,-2,29,·,59*,·
NC(=O)C1CCN(c2ncccc2[N+](=O)[O-])CC1,1,0,-2,0.14,-5,1.1
Cn1c(SCc2ccccc2)nnc1-c1ccco1,1,-2,-4,1.5,46,0.42
CCn1cc([N+](=O)[O-])c(C(=O)N2N=C(c3cccc4ccccc34)CC2c2ccccc2O)n1 (stereo not drawn),0.7,32,-5,-0.24,74*,0.01
Cc1ccc(C(=O)NCC#N)cc1,1,0,15,0.12,-9,0.025
Cc1ccccc1Nc1nc(N)nc(COC(=O)c2cccn2C)n1,0.9,13,-1,-0.02,6,·
